The subject of assay [1] is KB 3-1. Description: In vitro antimalarial activity against KB 3-1. Type of assay: functional, cell-based. Conditions: Homo sapiens. In short, it runs like this:
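Cytotoxicity was measured by colorimetric MTT assay, with mitomycin C as positive control.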

In assay [2] the test system is Mus musculus. Description: Survival days of the treated animal to that of control animal at a dose of 10 mg/kg. It counts as functional.
Assay [3] in a line: Selectivity index was determined. It counts as functional.
The test system of assay [4] is Plasmodium falciparum. Description: In vitro anti-malarial activity against Plasmodium falciparum. It counts as functional, organism-based. In short, it runs like this:
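FCR3 strain (cycloguanil-resistant, Gambia) was sorbitol-synchronized and plated at ring stage (0.55% parasitemia, 2% hematocrit). Compound was added from DMSO stock diluted in complete medium (1% DMSO final). After 48 h at 37 °C, proliferation was scored on Giemsa smears, 10,000 erythrocytes per film, in triplicate. Quinine was the reference.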

For assay [5], the system named is Mus musculus. Briefly: In vivo anti-malarial activity against Plasmodium berghei.
The species entered for assay [6] is Mus musculus. Briefly: In vitro anti-malarial activity in mice (Mus musculus) serum after 24 hr. It counts as functional, organism-based.

This note sets out measurements from ChEMBL document CHEMBL1136442, “New anti-malarial peroxides with in vivo potency derived from spongean metabolites” (Bioorg Med Chem Lett, 2003).

Molecules are shown by their SMILES.

With `CCCCCC1(OC)CCC(CC(=O)N(CC)CC)OO1` (centres undefined), the results for the IC50 in assay [1] and in assay [4] were 13 µM and 490 nM, respectively. The same compound yielded a T/C in assay [2] of 118. The Selectivity index in assay [3] was found to be 27. Besides, the 50% effect level in assay [5] (ED50) was put at a dose of 20 mg/kg.
Consider `CCCCCC1(OC)CCC(CC(=O)NCCC)OO1` (centres undefined), for which the values for the IC50 in assay [1] and in assay [4] were 12 µM and 310 nM, respectively. This compound had a T/C in assay [2] of 138. The compound further showed a Selectivity index in assay [3] of 39. The median effective dose (ED50) – broadly, the dose at which the effect has come halfway, by size or by number of responders – in assay [5] is 9.3 mg/kg.
For `CCCCCC1(OC)CCC(CC(=O)OC)OO1` (centres undefined), the T/C in assay [2] stood at 81. The same compound displayed a Selectivity index in assay [3] of 360. This compound yielded an ED50 in assay [5] of over 30 mg/kg.
In the case of `CCCCCC1(OC)CCC(CC(=O)NCC)OO1` (centres undefined), the figures for the IC50 in assay [1] and in assay [4] were 14 µM and 540 nM, respectively. In assay [2], this compound showed a T/C of 125. Also, the Selectivity index in assay [3] was found to be 25. The ED50 in assay [5] was determined as 11 mg/kg.
`CCCCCC1(OC)CCC(CC(=O)N(C)C)OO1` (centres undefined): the IC50 (as a rule, the concentration at which inhibition is half-maximal) came to 4 µM in assay [1] and 310 nM in assay [4]. The same compound registered a T/C in assay [2] of 95. The Selectivity index in assay [3] was found to be 13. This compound also showed an ED50 in assay [5] of 13 mg/kg.
As to `CCCCCC1(OC)CCC(CC(=O)O)OO1` (centres undefined), the IC50 in assay [6] is over 1200 nM.
On to `C[C@@H]1CC[C@H]2[C@@H](C)C(=O)O[C@@H]3O[C@@]4(C)CC[C@@H]1[C@]32OO4` [ARTEMISININ], for which, in assay [5], the ED50 is 5 mg/kg.
As to `CCCCCC1(OC)CCC(CC(=O)NC)OO1` (centres undefined), the results for the concentration for half-maximal inhibition (IC50) in assay [1] and in assay [4] were 5.2 µM and 520 nM, respectively. In assay [2], this compound yielded a T/C of 118. The Selectivity index in assay [3] is 10.
